Each block holds one molecule with its values, some of them ahead of it. Active and inactive are the calls of the source. No cut-off for these calls is given here.
Columns and labels:
Assay type in all cases: functional
A549 [1] = assay: Cytotoxicity against human A549 cells assessed as inhibition of cell growth at 10 uM after 48 hrs by SRB assay relative to control; conditions: A549, 48 h, read-out: GI
In short: (§1)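 SRB protein assay in DMEM with 10% FBS at 37 °C, 5% CO2, 100% relative humidity. Cells seeded in 96-well plates, incubated 24 h, then exposed to drug at 10 µM for 48 h and processed per standard protocol. Absorbance read at 560 nm; growth percentage calculated for test wells relative to control wells.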

IMR-32 = assay: Cytotoxicity against human IMR32 cells after 48 hrs assessed as inhibition of cell growth at 10 uM after 48 hrs by SRB assay relative to control; conditions: IMR-32, 48 h, read-out: GI; in short: as §1
MCF7 [2] = assay: Cytotoxicity against human MCF7 cells after 48 hrs assessed as inhibition of cell growth at 10 uM after 48 hrs by SRB assay relative to control; conditions: MCF7, 48 h, read-out: GI; in short: as §1
PC-3 [3] = assay: Cytotoxicity against human PC3 cells after 48 hrs assessed as inhibition of cell growth at 10 uM after 48 hrs by SRB assay relative to control; conditions: PC-3, 48 h, read-out: GI; in short: as §1
CCRF-CEM = assay: Growth inhibition of human CCRF-CEM cells after 48 hrs by SRB assay
In short: (§2)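 NCI 60-cell-line screen: after preliminary screening, tested at five dose concentrations on 59 human tumour lines covering leukemia, lung, colon, CNS, melanoma, ovarian, renal, prostate and breast.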

MOLT-4 = assay: Growth inhibition of human MOLT4 cells after 48 hrs by SRB assay; conditions: MOLT-4, 48 h; in short: as §2
SR = assay: Growth inhibition of human SR cells after 48 hrs by SRB assay
In short: (§3)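 NCI 60-cell-line panel, five-dose testing after preliminary screen; sulforhodamine B protein assay in DMEM with 10% FBS, 37 °C, 5% CO2, 100% humidity. Cells seeded and incubated 24 h before compound addition, then exposed 48 h. Absorbance read at 560 nm; growth percentage relative to control wells; GI50 taken as concentration giving 50% growth inhibition.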

A549 [4] = assay: Growth inhibition of human A549 cells after 48 hrs by SRB assay; conditions: A549, 48 h; in short: as §2
EKVX = assay: Growth inhibition of human EKVX cells after 48 hrs by SRB assay; in short: as §2
HOP-62 = assay: Growth inhibition of human HOP62 cells after 48 hrs by SRB assay; conditions: HOP-62, 48 h; in short: as §2
HOP-92 = assay: Growth inhibition of human HOP92 cells after 48 hrs by SRB assay; conditions: HOP-92, 48 h; in short: as §2
NCI-H226 = assay: Growth inhibition of human NCI-H226 cells after 48 hrs by SRB assay; conditions: NCI-H226, 48 h; in short: as §2
NCI-H23 = assay: Growth inhibition of human NCI-H23 cells after 48 hrs by SRB assay; conditions: NCI-H23, 48 h; in short: as §2
NCI-H322M = assay: Growth inhibition of human NCI-H322M cells after 48 hrs by SRB assay; in short: as §2
HCC 2998 = assay: Growth inhibition of human HCC2998 cells after 48 hrs by SRB assay; conditions: HCC 2998, 48 h; in short: as §2
HCT-116 = assay: Growth inhibition of human HCT116 cells after 48 hrs by SRB assay; conditions: HCT-116, 48 h; in short: as §2
HT-29 = assay: Growth inhibition of human HT-29 cells after 48 hrs by SRB assay; in short: as §2
KM12 = assay: Growth inhibition of human KM12 cells after 48 hrs by SRB assay; conditions: KM12, 48 h; in short: as §2
SF-295 = assay: Growth inhibition of human SF295 cells after 48 hrs by SRB assay; conditions: SF-295, 48 h; in short: as §3
SNB-75 = assay: Growth inhibition of human SNB75 cells after 48 hrs by SRB assay; conditions: SNB-75, 48 h; in short: as §3
Malme-3M = assay: Growth inhibition of human MALME-3M cells after 48 hrs by SRB assay; in short: as §2
M14 = assay: Growth inhibition of human M14 cells after 48 hrs by SRB assay; conditions: M14, 48 h; in short: as §2
SK-MEL-2 = assay: Growth inhibition of human SK-MEL-2 cells after 48 hrs by SRB assay; conditions: SK-MEL-2, 48 h; in short: as §3
SK-MEL-28 = assay: Growth inhibition of human SK-MEL-28 cells after 48 hrs by SRB assay; conditions: SK-MEL-28, 48 h; in short: as §3
OVCAR-5 = assay: Growth inhibition of human OVCAR5 cells after 48 hrs by SRB assay; conditions: OVCAR-5, 48 h; in short: as §2
OVCAR-4 = assay: Growth inhibition of human OVCAR4 cells after 48 hrs by SRB assay; conditions: OVCAR-4, 48 h; in short: as §2
OVCAR-8 = assay: Growth inhibition of human OVCAR8 cells after 48 hrs by SRB assay; conditions: OVCAR-8, 48 h; in short: as §2
NCI/ADR-RES = assay: Growth inhibition of human NCI/ADR-RES cells after 48 hrs by SRB assay; in short: as §2
SK-OV-3 = assay: Growth inhibition of human SKOV3 cells after 48 hrs by SRB assay; conditions: SK-OV-3, 48 h; in short: as §3
786-0 = assay: Growth inhibition of human 786-0 cells after 48 hrs by SRB assay; in short: as §2
A498 = assay: Growth inhibition of human A498 cells after 48 hrs by SRB assay; conditions: A498, 48 h; in short: as §2
SN12C = assay: Growth inhibition of human SN12C cells after 48 hrs by SRB assay; in short: as §3
TK-10 = assay: Growth inhibition of human TK10 cells after 48 hrs by SRB assay; conditions: TK-10, 48 h; in short: as §3
PC-3 [5] = assay: Growth inhibition of human PC3 cells after 48 hrs by SRB assay; conditions: PC-3, 48 h; in short: as §2
DU-145 = assay: Growth inhibition of human DU145 cells after 48 hrs by SRB assay; conditions: DU-145, 48 h; in short: as §2
MCF7 [6] = assay: Growth inhibition of human MCF7 cells after 48 hrs by SRB assay; conditions: MCF7, 48 h; in short: as §2
MDA-MB-231 = assay: Growth inhibition of human MDA-MB-231 cells after 48 hrs by SRB assay; conditions: MDA-MB-231, 48 h; in short: as §2
Hs-578T = assay: Growth inhibition of human Hs578T cells after 48 hrs by SRB assay; in short: as §2
BT-549 = assay: Growth inhibition of human BT549 cells after 48 hrs by SRB assay; conditions: BT-549, 48 h; in short: as §2
T47D = assay: Growth inhibition of human T47D cells after 48 hrs by SRB assay; in short: as §3
MDA-MB-468 = assay: Growth inhibition of human MDA-MB-468 cells after 48 hrs by SRB assay; in short: as §2
MCF7 [7] = assay: Cell cycle arrest in human MCF7 cells assessed as accumulation at G1 phase at 4 uM after 24 hrs by FACS analysis (reference value: 58.33%)
MCF7 [8] = assay: Cell cycle arrest in human MCF7 cells assessed as accumulation at S phase at 4 uM after 24 hrs by FACS analysis (reference value: 6.79%)
SW-620 = assay: Growth inhibition of human SW620 cells after 48 hrs by SRB assay; conditions: SW-620, 48 h; in short: as §3

GI50 (CCRF-CEM): 2 nM
GI50 (MOLT-4): 3 nM
GI50 (A549 [4]): 15 nM
GI50 (NCI-H226): 3 nM
GI50 (NCI-H23): 3 nM
GI50 (NCI-H322M): 3 nM
GI50 (HCC 2998): 63 nM
GI50 (HCT-116): 3 nM
GI50 (HT-29; HT-29, 48 h): 100 nM
GI50 (SK-MEL-2): 3 nM
GI50 (SK-MEL-28): 7 nM
GI50 (OVCAR-5): 100 nM
GI50 (OVCAR-4): 15 nM
GI50 (OVCAR-8): 3 nM
GI50 (SK-OV-3): 63 nM
GI50 (786-0; 786-0, 48 h): 100 nM
GI50 (PC-3 [5]): 1 nM
GI50 (DU-145): 1 nM
GI50 (MCF7 [6]): 5 nM
GI50 (MDA-MB-231): 1 nM
GI50 (BT-549): 10 µM
GI50 (T47D): 10 µM
GI50 (MDA-MB-468): inactive
GI50 (SW-620): 3 nM
SMILES: COc1ccc(/C=C\c2cc(OC)c(OC)c(OC)c2)cc1O [COMBRETASTATIN A4]
inhibition of growth at 10 µM (A549 [1]): 55%
inhibition of growth at 10 µM (IMR-32): 89%
inhibition of growth at 10 µM (MCF7 [2]): 71%
inhibition of growth at 10 µM (PC-3 [3]): 76%
GI50 (SR): 3 nM
GI50 (EKVX): 79 nM
GI50 (HOP-62): 0.002 µM
GI50 (HOP-92): 2 nM
GI50 (KM12): 5 nM
GI50 (SF-295): 3 nM
GI50 (SNB-75): 7 nM
GI50 (Malme-3M): 19 nM
GI50 (M14): 2 nM
GI50 (NCI/ADR-RES): 1 nM
GI50 (A498): 6 nM
GI50 (SN12C): 6 nM
GI50 (TK-10): 0.1 µM
GI50 (Hs-578T): 1 nM
Activity (MCF7 [7]): 24.5%
Activity (MCF7 [8]): 14.27%

SMILES: COc1ccc(/C=C\c2cc(OC)c(OC)c(OC)c2)cc1OCC(=O)Nc1nc2ccc(OC(F)(F)F)cc2s1
inhibition of growth at 10 µM (A549 [1]): 40%
inhibition of growth at 10 µM (IMR-32): 44%
inhibition of growth at 10 µM (MCF7 [2]): 59%
inhibition of growth at 10 µM (PC-3 [3]): 34%
GI50 (CCRF-CEM): 4120 nM
GI50 (MOLT-4): 4210 nM
GI50 (SR): 3550 nM
GI50 (A549 [4]): 6000 nM
GI50 (EKVX): 7890 nM
GI50 (HOP-62): 7.09 µM
GI50 (HOP-92): 2740 nM
GI50 (NCI-H226): 4300 nM
GI50 (NCI-H23): 4390 nM
GI50 (NCI-H322M): inactive
GI50 (HCC 2998): 17100 nM
GI50 (HCT-116): 3920 nM
GI50 (HT-29): inactive
GI50 (KM12): 4480 nM
GI50 (SF-295): 3700 nM
GI50 (SNB-75): 1560 nM
GI50 (M14): 4360 nM
GI50 (SK-MEL-2): 3290 nM
GI50 (SK-MEL-28): 4570 nM
GI50 (OVCAR-5): 3120 nM
GI50 (OVCAR-4): 5340 nM
GI50 (OVCAR-8): 5000 nM
GI50 (NCI/ADR-RES): 2700 nM
GI50 (SK-OV-3): 8420 nM
GI50 (786-0): inactive
GI50 (A498): 3610 nM
GI50 (SN12C): 6420 nM
GI50 (TK-10): 18.6 µM
GI50 (PC-3 [5]): 5120 nM
GI50 (DU-145): 4110 nM
GI50 (MCF7 [6]): 2890 nM
GI50 (MDA-MB-231): 5160 nM
GI50 (Hs-578T): 4330 nM
GI50 (BT-549): 10.5 µM
GI50 (T47D): 3.95 µM
GI50 (MDA-MB-468; MDA-MB-468, 48 h): 2300 nM
Activity (MCF7 [7]): 59.04%
Activity (MCF7 [8]): 7.51%
GI50 (SW-620): 5650 nM

GI50 (CCRF-CEM): 78 nM
GI50 (MOLT-4): 340 nM
GI50 (A549 [4]): 340 nM
GI50 (NCI-H226): 270 nM
GI50 (NCI-H23): 110 nM
GI50 (HCC 2998): 370 nM
GI50 (HCT-116): 46 nM
GI50 (HT-29; HT-29, 48 h): 3160 nM
GI50 (SK-MEL-2): 180 nM
GI50 (OVCAR-4): 370 nM
GI50 (OVCAR-8): 250 nM
GI50 (SK-OV-3): 340 nM
GI50 (786-0; 786-0, 48 h): 100 nM
GI50 (PC-3 [5]): 180 nM
GI50 (DU-145): 100 nM
GI50 (MCF7 [6]): 51 nM
GI50 (MDA-MB-231): 190 nM
GI50 (BT-549): 0.41 µM
GI50 (T47D): 1 µM
GI50 (MDA-MB-468; MDA-MB-468, 48 h): 100 nM
SMILES: COc1ccc(/C=C\c2cc(OC)c(OC)c(OC)c2)cc1OCC(=O)Nc1nc2ccccc2s1
inhibition of growth at 10 µM (A549 [1]): 44%
inhibition of growth at 10 µM (IMR-32): 91%
inhibition of growth at 10 µM (MCF7 [2]): 72%
inhibition of growth at 10 µM (PC-3 [3]): 44%
GI50 (SR): 37 nM
GI50 (EKVX): 38 nM
GI50 (HOP-92): 39 nM
GI50 (KM12): 58 nM
GI50 (SF-295): 220 nM
GI50 (SNB-75): 46 nM
GI50 (Malme-3M): 1990 nM
GI50 (M14): 72 nM
GI50 (NCI/ADR-RES): 33 nM
GI50 (A498): 360 nM
GI50 (SN12C): 370 nM
Activity (MCF7 [7]): 25.94%
Activity (MCF7 [8]): 27.48%
